Laboratory results taken from ChEMBL document CHEMBL1799916, “Novel 3,5-bis(bromohydroxybenzylidene)piperidin-4-ones as coactivator-associated arginine methyltransferase 1 inhibitors: enzyme selectivity and cellular activity” (J Med Chem, 2011).
Active and inactive are the calls of the source. The rule behind the calls is not given here.

Tests used:
[1] = molecular target: T1, Histone-lysine N-methyltransferase SUV39H1 (Homo sapiens) (UniProt O43463); experiment: Inhibition of Suv39H1-mediated methylation of histone H3 at 100 uM after 90 mins by scintillation counting in presence of S-adenosyl-l-[methyl-3H]methionine
T1 sequence (whole entry): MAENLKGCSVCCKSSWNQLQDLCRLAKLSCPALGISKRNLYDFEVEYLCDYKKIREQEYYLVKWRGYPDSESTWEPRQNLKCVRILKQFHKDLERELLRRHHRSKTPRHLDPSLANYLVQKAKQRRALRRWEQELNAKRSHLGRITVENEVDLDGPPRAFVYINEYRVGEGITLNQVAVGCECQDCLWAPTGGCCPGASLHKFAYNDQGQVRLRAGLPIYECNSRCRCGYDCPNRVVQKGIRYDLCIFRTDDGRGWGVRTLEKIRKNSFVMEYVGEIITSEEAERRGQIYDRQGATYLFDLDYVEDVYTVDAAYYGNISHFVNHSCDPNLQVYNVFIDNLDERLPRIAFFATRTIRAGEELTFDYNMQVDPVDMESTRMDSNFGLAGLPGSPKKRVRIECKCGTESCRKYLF

[2] = molecular target: Histone-lysine N-methyltransferase, H3 lysine-79 specific (Homo sapiens) (UniProt Q8TEK3); experiment: Inhibition of DOTL1-mediated methylation of nucleosome at 100 uM after 90 mins by scintillation counting in presence of S-adenosyl-l-[methyl-3H]methionine
Sequence of Histone-lysine N-methyltransferase, H3 lysine-79 specific (Homo sapiens) (Q8TEK3 whole entry, looked up): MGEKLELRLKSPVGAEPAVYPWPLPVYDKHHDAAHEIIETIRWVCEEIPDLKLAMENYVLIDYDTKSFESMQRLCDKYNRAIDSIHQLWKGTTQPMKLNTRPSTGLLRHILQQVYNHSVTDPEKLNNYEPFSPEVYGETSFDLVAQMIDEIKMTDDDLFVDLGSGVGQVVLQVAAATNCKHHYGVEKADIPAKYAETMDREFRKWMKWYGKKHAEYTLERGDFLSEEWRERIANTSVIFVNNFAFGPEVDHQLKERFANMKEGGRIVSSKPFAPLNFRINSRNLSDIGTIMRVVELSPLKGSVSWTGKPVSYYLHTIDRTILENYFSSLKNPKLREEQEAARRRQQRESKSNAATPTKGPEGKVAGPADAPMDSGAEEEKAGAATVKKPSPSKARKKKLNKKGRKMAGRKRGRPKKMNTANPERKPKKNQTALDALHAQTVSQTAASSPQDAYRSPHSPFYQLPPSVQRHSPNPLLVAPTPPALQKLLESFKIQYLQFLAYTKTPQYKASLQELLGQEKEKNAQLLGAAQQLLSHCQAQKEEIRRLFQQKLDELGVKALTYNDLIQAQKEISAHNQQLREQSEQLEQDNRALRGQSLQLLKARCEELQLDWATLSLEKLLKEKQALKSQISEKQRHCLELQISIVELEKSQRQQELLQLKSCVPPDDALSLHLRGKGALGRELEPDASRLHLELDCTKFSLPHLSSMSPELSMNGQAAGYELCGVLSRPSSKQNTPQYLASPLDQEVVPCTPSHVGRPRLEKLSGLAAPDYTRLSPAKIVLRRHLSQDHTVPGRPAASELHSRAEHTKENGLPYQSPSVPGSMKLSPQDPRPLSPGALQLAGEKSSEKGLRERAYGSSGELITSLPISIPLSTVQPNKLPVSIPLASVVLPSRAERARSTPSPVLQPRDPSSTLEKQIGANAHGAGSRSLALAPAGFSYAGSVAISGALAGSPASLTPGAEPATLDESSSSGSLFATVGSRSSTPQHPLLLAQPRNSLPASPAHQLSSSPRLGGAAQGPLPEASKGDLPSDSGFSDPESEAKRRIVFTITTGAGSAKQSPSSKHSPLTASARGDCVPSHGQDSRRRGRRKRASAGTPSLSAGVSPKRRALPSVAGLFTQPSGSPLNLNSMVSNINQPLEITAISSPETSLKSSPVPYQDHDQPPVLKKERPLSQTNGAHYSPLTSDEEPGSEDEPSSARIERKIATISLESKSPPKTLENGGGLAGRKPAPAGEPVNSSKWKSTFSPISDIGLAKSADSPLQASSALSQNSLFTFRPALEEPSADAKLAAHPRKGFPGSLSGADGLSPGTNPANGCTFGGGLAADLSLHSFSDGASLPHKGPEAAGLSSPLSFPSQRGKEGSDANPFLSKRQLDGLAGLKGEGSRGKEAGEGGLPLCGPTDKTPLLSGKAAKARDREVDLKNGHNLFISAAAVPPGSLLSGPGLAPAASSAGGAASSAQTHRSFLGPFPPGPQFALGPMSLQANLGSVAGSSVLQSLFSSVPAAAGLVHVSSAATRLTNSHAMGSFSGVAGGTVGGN
How it was run: (§1)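 Compound at 100 μM with 0.1–0.2 μM recombinant enzyme and 0.5–1.5 μM substrate in PBS pH 7.4 containing [³H]AdoMet. Incubated 30 °C for 90 min, then SDS-PAGE, PVDF transfer and overnight film fluorography. Ponceau-stained substrate bands cut out and dpm counted by liquid scintillation.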

[3] = molecular target: T2, Histone-arginine methyltransferase CARM1 (Homo sapiens) (UniProt Q86X55); experiment: Inhibition of CARM1-mediated methylation of PABP1 at 100 uM after 90 mins by scintillation counting in presence of S-adenosyl-l-[methyl-3H]methionine
T2 sequence (whole entry): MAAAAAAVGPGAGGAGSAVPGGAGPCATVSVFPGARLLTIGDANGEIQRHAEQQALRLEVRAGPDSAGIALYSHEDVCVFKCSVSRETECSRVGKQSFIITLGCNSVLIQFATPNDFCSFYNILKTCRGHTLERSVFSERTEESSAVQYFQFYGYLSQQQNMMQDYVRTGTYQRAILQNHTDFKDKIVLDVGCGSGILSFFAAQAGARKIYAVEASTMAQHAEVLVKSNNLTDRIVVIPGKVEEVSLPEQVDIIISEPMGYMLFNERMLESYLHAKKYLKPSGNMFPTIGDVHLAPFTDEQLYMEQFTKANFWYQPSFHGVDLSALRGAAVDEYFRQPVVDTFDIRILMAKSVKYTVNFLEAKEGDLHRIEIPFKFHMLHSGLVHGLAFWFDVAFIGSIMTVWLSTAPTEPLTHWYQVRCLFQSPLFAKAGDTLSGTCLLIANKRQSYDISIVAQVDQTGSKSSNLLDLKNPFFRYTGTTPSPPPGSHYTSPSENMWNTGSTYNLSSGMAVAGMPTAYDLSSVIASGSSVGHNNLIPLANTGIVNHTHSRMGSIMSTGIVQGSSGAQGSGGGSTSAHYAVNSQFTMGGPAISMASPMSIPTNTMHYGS
How it was run: as §1

[4] = molecular target: T3, Histone-lysine N-methyltransferase EHMT2 (Homo sapiens) (UniProt Q96KQ7); experiment: Inhibition of G9a-mediated methylation of histone H3 at 100 uM after 90 mins by scintillation counting in presence of S-adenosyl-l-[methyl-3H]methionine
T3 sequence (whole entry): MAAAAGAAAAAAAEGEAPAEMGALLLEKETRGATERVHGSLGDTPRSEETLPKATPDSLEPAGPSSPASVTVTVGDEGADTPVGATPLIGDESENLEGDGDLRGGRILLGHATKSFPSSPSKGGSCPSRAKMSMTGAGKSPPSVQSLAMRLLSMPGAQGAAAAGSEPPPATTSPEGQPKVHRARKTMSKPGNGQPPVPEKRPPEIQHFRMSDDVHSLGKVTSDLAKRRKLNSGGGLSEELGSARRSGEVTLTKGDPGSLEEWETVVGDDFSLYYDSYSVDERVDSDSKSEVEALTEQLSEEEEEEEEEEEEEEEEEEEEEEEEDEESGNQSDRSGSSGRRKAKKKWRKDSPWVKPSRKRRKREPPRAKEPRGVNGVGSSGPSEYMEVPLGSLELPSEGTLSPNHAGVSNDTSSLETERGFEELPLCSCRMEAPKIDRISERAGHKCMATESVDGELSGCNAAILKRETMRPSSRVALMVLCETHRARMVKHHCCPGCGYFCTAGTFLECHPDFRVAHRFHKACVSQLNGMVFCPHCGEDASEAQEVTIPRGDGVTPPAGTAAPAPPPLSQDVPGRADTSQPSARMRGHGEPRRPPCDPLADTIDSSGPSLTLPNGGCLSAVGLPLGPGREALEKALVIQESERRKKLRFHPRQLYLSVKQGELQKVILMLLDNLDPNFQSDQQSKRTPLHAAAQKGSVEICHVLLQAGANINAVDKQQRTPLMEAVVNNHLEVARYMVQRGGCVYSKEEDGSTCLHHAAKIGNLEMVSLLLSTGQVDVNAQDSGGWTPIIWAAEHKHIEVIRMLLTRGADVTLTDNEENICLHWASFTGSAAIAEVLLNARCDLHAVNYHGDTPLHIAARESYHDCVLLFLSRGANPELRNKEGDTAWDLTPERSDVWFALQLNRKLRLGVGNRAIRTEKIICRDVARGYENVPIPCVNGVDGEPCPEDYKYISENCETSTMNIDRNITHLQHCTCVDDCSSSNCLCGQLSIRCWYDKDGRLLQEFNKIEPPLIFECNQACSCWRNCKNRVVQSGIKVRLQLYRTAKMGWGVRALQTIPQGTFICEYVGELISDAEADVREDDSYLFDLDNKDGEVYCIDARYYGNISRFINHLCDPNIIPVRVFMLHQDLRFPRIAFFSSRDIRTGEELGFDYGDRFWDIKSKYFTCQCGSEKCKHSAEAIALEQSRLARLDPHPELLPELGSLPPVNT
How it was run: as §1

Structure (SMILES)	inhibition [1]	inhibition [2]	inhibition [3]	inhibition [4]
O=C1/C(=C/c2ccc(O)c(Br)c2)CN(Cc2cccc(Cl)c2)C/C1=C\c1ccc(O)c(Br)c1	inactive	inactive	Active	inactive
O=C1/C(=C/c2ccc(O)c(Br)c2)CN(CC(=O)c2ccccc2)C/C1=C\c1ccc(O)c(Br)c1	inactive	inactive	Active	inactive
O=C1/C(=C/c2ccc(O)c(Br)c2)CN(Cc2ccccc2)C/C1=C\c1ccc(O)c(Br)c1	inactive	inactive	Active	inactive
